Laboratory results taken from article PMC6720533 (Biomolecules & Therapeutics, 2019).

Tests used:
recombinant human CK2α1 = recombinant human CK2α1 (Homo sapiens, UniProt P68400); assay: CK2 kinase activity assay; format: biochemical; settings: 10 μM ATP, 60 min
In short: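 Recombinant human CK2α1 (50 ng) was incubated with 2.5 μg CK2α1 substrate, 10 μM ATP, and test compound, reference inhibitor or DMSO for 60 min at room temperature. ADP-Glo reagent stopped the reaction and depleted remaining ATP. Detection reagent then converted ADP to ATP for luciferase/luciferin luminescence, which tracks the ADP formed as the measure of kinase activity.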

Jurkat cells = assay: WST-1 metabolic activity assay; format: cell-based; settings: Homo sapiens, 72 h, read-out: metabolic activity
In short: (§1)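 Test compound came from a 10 mM DMSO stock. Cells were seeded at 5×10^4/well in triplicate with 5 or 10 μM final compound; controls got matched DMSO. After 72 h at 37°C, 5% CO2, WST-1 was added for a further 3 h. Absorbance was read at 450 nm (reference 620 nm), and metabolic activity given as % of DMSO control.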

CEM cells = assay: WST-1 metabolic activity assay; format: cell-based; settings: Homo sapiens, CCRF-CEM, 72 h, read-out: metabolic activity
In short: as §1

RS4;11 cells = assay: WST-1 metabolic activity assay; format: cell-based; settings: Homo sapiens, RS4-11, 72 h, read-out: metabolic activity
In short: as §1

SEM cells = assay: WST-1 metabolic activity assay; format: cell-based; settings: Homo sapiens, 72 h, read-out: metabolic activity
In short: as §1

recombinant human CK2α1, sequence (P68400 whole entry): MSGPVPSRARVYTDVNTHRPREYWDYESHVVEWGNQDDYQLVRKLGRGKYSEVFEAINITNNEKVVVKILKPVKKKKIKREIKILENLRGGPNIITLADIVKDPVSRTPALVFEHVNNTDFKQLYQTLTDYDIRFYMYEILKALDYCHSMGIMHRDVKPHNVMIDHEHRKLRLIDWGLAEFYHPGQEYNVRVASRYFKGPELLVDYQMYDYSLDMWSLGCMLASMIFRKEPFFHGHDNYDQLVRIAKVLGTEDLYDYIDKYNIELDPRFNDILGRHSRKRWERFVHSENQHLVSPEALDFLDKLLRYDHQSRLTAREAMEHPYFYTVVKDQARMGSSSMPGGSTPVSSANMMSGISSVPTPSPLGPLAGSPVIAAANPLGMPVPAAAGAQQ

Compound	CK2 enzyme activity (recombinant human CK2α1; 0.1 μM)	CK2 enzyme activity compared to DMSO (100%) (recombinant human CK2α1; 1 μM)	viability at 5 µM (Jurkat cells)	viability at 10 µM (Jurkat cells)	viability at 5 µM (CEM cells)	viability at 10 µM (CEM cells)	activity at 5 µM (RS4;11 cells)	activity at 10 µM (RS4;11 cells)	activity at 5 µM (SEM cells)	activity at 10 µM (SEM cells)
O=C(O)c1ccc2c(c1)nc(Nc1cccc(Cl)c1)c1ccncc12 [CX-4945, reference compound]	Reduction of CK2 enzyme activity	3.4 ± 0.3%	–	–	–	–	–	–	–	–
CC(=O)c1ccc2c(=O)n3c(nc2c1)-c1ccccc1C3 [FX-1, 7-Acetylisoindolo[1,2-b]quinazolin-10(12H)-one]	–	–	93.4%	68.5 ± 14.8%	87.1%	83.9%	99.3%	94.4%	107%	97.7%
O=c1c2ccc(F)cc2nc2n1Cc1ccccc1-2 [FX-2, 7-Fluoroisoindolo[1,2-b]quinazolin-10(12H)-one]	–	–	81.3%	54.3%	86.3%	77.2%	97.3%	79.8%	100%	69.8%
O=c1c2cc(Cl)ccc2nc2n1Cc1ccccc1-2 [FX-3, 8-Chloroisoindolo[1,2-b]quinazolin-10(12H)-one]	–	–	57.9%	77%	76.2%	86%	73.8%	40.2%	32%	26.7%
Cc1ccc2c(=O)n3c(nc2c1)-c1ccccc1C3 [FX-4, 7-Methylisoindolo[1,2-b]quinazolin-10(12H)-one]	–	–	90.4%	86.6%	102%	90.6%	91.2%	85.9%	96.8%	64.9%
Cc1ccc2c(=O)n3c(nc2c1)-c1ccc(F)cc1C3 [FX-5, 2-Fluoro-7-methylisoindolo[1,2-b]quinazolin-10(12H)-one]	–	–	94%	96.5%	101%	95%	91.4%	86.7%	91.7%	74.7%
O=c1c2ccccc2nc2n1Cc1cc(F)ccc1-2 [FX-6, 2-Fluoroisoindolo[1,2-b]quinazolin-10(12H)-one]	–	–	105%	97.5%	93.2%	107%	76.6%	67.1%	72.1%	51.4%
Cc1ccc2nc3n(c(=O)c2c1)Cc1ccccc1-3 [FX-7, 8-Methylisoindolo[1,2-b]quinazolin-10(12H)-one]	–	–	91.4%	84.3%	96.1%	85%	61.3%	49.4%	52.1%	25.2%
Cc1cc(C)c2nc3n(c(=O)c2c1)Cc1ccccc1-3 [FX-8, 6,8-Dimethylisoindolo[1,2-b]quinazolin-10(12H)-one]	–	–	95.2%	92.5%	97%	85%	61.5%	55.8%	23.3%	14.5%
COc1ccc2c(N)nc(-c3ccccc3)cc2c1 [FX-42, 6-Methoxy-3-phenylisoquinolin-1-amine]	–	–	88.4%	32.4%	–	–	–	–	66.7%	24.5%
Cc1ccc2cc(-c3ccccc3)nc(N)c2c1 [FX-43, 7-Methyl-3-phenylisoquinolin-1-amine]	–	–	107%	104%	–	–	–	–	94.7%	94.3%
